Key:
[1] = test system: human chronic myelogenous K562 leukemia cells; experiment: Cell proliferation analysis, K562 cells; type: cell-based; settings: for IC50: Homo sapiens, K562, 24 h, read-out: IC50 K562
Summary of the method: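 K562 cells grown in RPMI 1640 with 10% FCS, 2 mM L-glutamine, […] and penicillin/streptomycin at 37°C, 5% CO2. DMSO stocks (1 mg/mL) diluted in medium. Cells (1×10^4/well) exposed to increasing concentrations for 24 h at 37°C, then counted electronically. IC50 is 50% growth inhibition vs untreated controls. Duplicate cultures per concentration, repeated experiments, mean ± SE.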

[2] = test system: murine lymphocytic L1210 leukemia cells; experiment: Cell proliferation analysis, L1210 cells; type: cell-based; settings: for IC50: Mus musculus, L1210, 24 h, read-out: IC50 L1210
Summary of the method: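 Murine L1210 cells maintained at 1×10^6 cells/mL in RPMI 1640 with 10% FCS, 2 mM L-glutamine, […] and penicillin/streptomycin (37 °C, 5% CO2). DMSO stocks (1 mg/mL) diluted in medium. 1×10^4 cells/well exposed to increasing concentrations for 24 h at 37 °C; cell number/mL counted on a Coulter counter. IC50 relative to untreated controls, duplicate cultures per concentration, mean ± SE of ≥3 independent experiments.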

tubulin = experiment: Inhibition of [3H]colchicine binding to tubulin; settings: combretastatin A-4 at 1 μM; generally observed
Summary of the method: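 Purified tubulin incubated with [3H]colchicine and test compound for 10 min at 37 °C. Read-out is percent inhibition of radiolabelled colchicine binding. Combretastatin A-4 served as reference at 1 μM.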

SMILES | IC50 [1] | IC50 [2] | further results
COc1cc(C(=O)c2oc3ccccc3c2NC(C)=O)cc(OC)c1OC [Compound 3a, N-[2-(3,4,5-Trimethoxybenzoyl)-1-benzofuran-3-yl]acetamide] | > 100 µM | – | –
COc1cc(C(=O)c2sc3c(C)cccc3c2NC(=O)CBr)cc(OC)c1OC [Compound 3aa, 2-Bromo-N-[7-methyl-2-(3,4,5-trimethoxybenzoyl)-1-benzothien-3-yl]acetamide] | 0.49 ± 0.08 µM | – | –
COc1cc(C(=O)c2sc3c(C)cccc3c2NC(=O)CI)cc(OC)c1OC [Compound 3ab, 2-Iodo-N-[7-methyl-2-(3,4,5-trimethoxybenzoyl)-1-benzothien-3-yl]acetamide] | 0.55 ± 0.01 µM | – | –
COc1cc(C(=O)c2oc3ccccc3c2NC(=O)CCl)cc(OC)c1OC [Compound 3b, 2-Chloro-N-[2-(3,4,5-trimethoxybenzoyl)-1-benzofuran-3-yl]acetamide] | 45.8 ± 1.5 µM | – | –
COc1cc(C(=O)c2oc3ccccc3c2NC(=O)CBr)cc(OC)c1OC [Compound 3c, 2-Bromo-N-[2-(3,4,5-trimethoxybenzoyl)-1-benzofuran-3-yl]acetamide] | 12.8 ± 0.51 µM | 4.56 ± 0.64 µM | –
COc1cc(C(=O)c2oc3ccccc3c2NC(=O)CI)cc(OC)c1OC [Compound 3d, 2-Iodo-N-[2-(3,4,5-trimethoxybenzoyl)-1-benzofuran-3-yl]acetamide] | 2.21 ± 0.09 µM | – | fold more potent than the bromine 3c ([1]; antiproliferative activity, K562 and L1210 cells): 6 fold
COc1ccc2oc(C(=O)c3cc(OC)c(OC)c(OC)c3)c(NC(C)=O)c2c1 [Compound 3e, N-[5-Methoxy-2-(3,4,5-trimethoxybenzoyl)-1-benzofuran-3-yl]acetamide] | 58.1 ± 1.3 µM | – | –
COc1ccc2oc(C(=O)c3cc(OC)c(OC)c(OC)c3)c(NC(=O)CCl)c2c1 [Compound 3f, 2-Chloro-N-[5-methoxy-2-(3,4,5-trimethoxy-benzoyl)-1-benzofuran-3-yl]acetamide] | 60.9 ± 2.4 µM | – | –
COc1ccc2oc(C(=O)c3cc(OC)c(OC)c(OC)c3)c(NC(=O)CBr)c2c1 [Compound 3g, 2-Bromo-N-[5-methoxy-2-(3,4,5-trimethoxybenzoyl)-1-benzofuran-3-yl]acetamide] | 53.4 ± 2.6 µM | – | –
COc1ccc2oc(C(=O)c3cc(OC)c(OC)c(OC)c3)c(NC(=O)CI)c2c1 [Compound 3h, 2-Iodo-N-[5-methoxy-2-(3,4,5-trimethoxybenzoyl)-1-benzofuran-3-yl]acetamide] | 49.2 ± 1.8 µM | 0.52 ± 0.03 µM | –
COc1cc(C(=O)c2oc3c(OC)cccc3c2NC(C)=O)cc(OC)c1OC [Compound 3m, N-[7-Methoxy-2-(3,4,5-trimethoxybenzoyl)-1-benzofuran-3-yl]acetamide] | 48.1 ± 2.6 µM | – | –
COc1cc(C(=O)c2oc3c(OC)cccc3c2NC(=O)CCl)cc(OC)c1OC [Compound 3n, 2-Chloro-N-[7-methoxy-2-(3,4,5-trimethoxybenzoyl)-1-benzofuran-3-yl]acetamide] | 82.7 ± 5.6 µM | – | –
COc1cc(C(=O)c2oc3c(OC)cccc3c2NC(=O)CBr)cc(OC)c1OC [Compound 3o, 2-Bromo-N-[7-methoxy-2-(3,4,5-trimethoxybenzoyl)-1-benzofuran-3-yl]acetamide] | > 100 µM | – | –
COc1cc(C(=O)c2oc3c(OC)cccc3c2NC(=O)CI)cc(OC)c1OC [Compound 3p, 2-Iodo-N-[7-methoxy-2-(3,4,5-trimethoxybenzoyl)-1-benzofuran-3-yl]acetamide] | 6.96 ± 1.12 µM | 42.8 ± 3.77 µM | –
COc1cc(C(=O)c2sc3ccccc3c2NC(C)=O)cc(OC)c1OC [Compound 3q, N-[2-(3,4,5-Trimethoxybenzoyl)-1-benzothien-3-yl] acetamide] | 0.63 ± 0.04 µM | – | –
COc1cc(C(=O)c2sc3ccccc3c2NC(=O)CCl)cc(OC)c1OC [Compound 3r, 2-Chloro-N-[2-(3,4,5-trimethoxybenzoyl)-1-benzothien-3-yl]acetamide] | 0.6 ± 0.02 µM | – | –
COc1cc(C(=O)c2sc3ccccc3c2NC(=O)CBr)cc(OC)c1OC [Compound 3s, 2-Bromo-N-[2-(3,4,5-trimethoxybenzoyl)-1-benzothien-3-yl]acetamide] | 0.61 ± 0.04 µM | 0.5 ± 0.01 µM | –
COc1cc(C(=O)c2sc3ccccc3c2NC(=O)CI)cc(OC)c1OC [Compound 3t, 2-Iodo-N-[2-(3,4,5-trimethoxybenzoyl)-1-benzothien-3-yl]acetamide] | 0.76 ± 0.02 µM | 0.58 ± 0.09 µM | –
COc1cc(C(=O)c2sc3cc(C)ccc3c2NC(C)=O)cc(OC)c1OC [Compound 3u, N-[6-Methyl-2-(3,4,5-trimethoxybenzoyl)-1-benzothien-3-yl]acetamide] | 0.7 ± 0.01 µM | – | –
COc1cc(C(=O)c2sc3cc(C)ccc3c2NC(=O)CCl)cc(OC)c1OC [Compound 3v, 2-Chloro-N-[6-methyl-2-(3,4,5-trimethoxybenzoyl)-1-benzothien-3-yl]acetamide] | 0.08 µM | – | –
COc1cc(C(=O)c2sc3cc(C)ccc3c2NC(=O)CBr)cc(OC)c1OC [Compound 3w, 2-Bromo-N-[6-methyl-2-(3,4,5-trimethoxybenzoyl)-1-benzothien-3-yl]acetamide] | 0.5 ± 0.08 µM | – | –
COc1cc(C(=O)c2sc3cc(C)ccc3c2NC(=O)CI)cc(OC)c1OC [Compound 3x, 2-Iodo-N-[6-methyl-2-(3,4,5-trimethoxybenzoyl)-1-benzothien-3-yl]acetamide] | 0.61 ± 0.01 µM | 0.44 ± 0.07 µM | –
COc1cc(C(=O)c2sc3c(C)cccc3c2NC(C)=O)cc(OC)c1OC [Compound 3y, N-[7-Methyl-2-(3,4,5-trimethoxybenzoyl)-1-benzothien-3-yl]acetamide] | 0.032 µM | – | –
COc1cc(C(=O)c2sc3c(C)cccc3c2NC(=O)CCl)cc(OC)c1OC [Compound 3z, 2-Chloro-N-[7-methyl-2-(3,4,5-trimethoxybenzoyl)-1-benzothien-3-yl]acetamide] | 0.04 ± 0.02 µM | 0.05 µM | –
COc1cc(C(=O)c2sc3cc(C)ccc3c2NC(=O)CO[N+](=O)[O-])cc(OC)c1OC [Compound 4c, 2-{[6-Methyl-2-(3,4,5-trimethoxybenzoyl)-1-benzothien-3-yl]amino}-2-oxoethyl nitrate] | 0.03 ± 0.02 µM | 0.28 ± 0.03 µM | fold increase in potency relative to 4b ([1]; against K562 cells): 20 fold
C=C(Br)C(=O)Nc1c(C(=O)c2cc(OC)c(OC)c(OC)c2)oc2ccccc12 [Compound 5a, 2-Bromo-N-[2-(3,4,5-trimethoxybenzoyl)-1-benzofuran-3-yl]acrylamide] | 5.1 ± 0.07 µM | 0.53 µM | fold more active than amino counterpart 2a ([2]; against L1210 cells): 60 fold
C=C(Br)C(=O)Nc1c(C(=O)c2cc(OC)c(OC)c(OC)c2)oc2c(OC)cccc12 [Compound 5d, 2-Bromo-N-[7-methoxy-2-(3,4,5-trimethoxybenzoyl)-1-benzofuran-3-yl]acrylamide] | 55.9 ± 4.6 µM | 26.8 ± 3.2 µM | –
C=C(Br)C(=O)Nc1c(C(=O)c2cc(OC)c(OC)c(OC)c2)sc2cc(C)ccc12 [Compound 5f, 2-Bromo-N-[6-methyl-2-(3,4,5-trimethoxybenzoyl)-1-benzothien-3-yl]acrylamide] | 0.94 ± 0.06 µM | 0.059 µM | –
COc1ccc(/C=C\c2cc(OC)c(OC)c(OC)c2)cc1O [combretastatin A-4, reference compound] | – | – | Inhibition of colchicine binding (tubulin): 85–90%

The next lines start with results.

IC50 [1] | SMILES | IC50 [2] | further results
31.4 ± 1 µM | COc1cc(C(=O)c2oc3ccccc3c2NC(=O)CO[N+](=O)[O-])cc(OC)c1OC [Compound 4a, 2-Oxo-2-{[2-(3,4,5-trimethoxybenzoyl)-1-benzofuran-3-yl]amino}ethyl nitrate] | – | –
0.55 ± 0.05 µM | COc1cc(C(=O)c2sc3ccccc3c2NC(=O)CO[N+](=O)[O-])cc(OC)c1OC [Compound 4b, 2-Oxo-2-{[2-(3,4,5-trimethoxybenzoyl)-1-benzothien-3-yl]amino}ethyl nitrate] | – | –
0.05 ± 0.01 µM | COc1cc(C(=O)c2sc3c(C)cccc3c2NC(=O)CO[N+](=O)[O-])cc(OC)c1OC [Compound 4d, 2-{[7-Methyl-2-(3,4,5-trimethoxybenzoyl)-1-benzothien-3-yl]amino}-2-oxoethyl nitrate] | – | fold more potent than 4c ([2]; against L1210 cells): about 5 fold
> 100 µM | C=C(Br)C(=O)Nc1c(C(=O)c2cc(OC)c(OC)c(OC)c2)oc2ccc(OC)cc12 [Compound 5b, 2-Bromo-N-[5-methoxy-2-(3,4,5-trimethoxybenzoyl)-1-benzofuran-3-yl]acrylamide] | – | –
25.9 ± 2.3 µM | C=C(Br)C(=O)Nc1c(C(=O)c2cc(OC)c(OC)c(OC)c2)oc2cc(OC)ccc12 [Compound 5c, 2-Bromo-N-[6-methoxy-2-(3,4,5-trimethoxybenzoyl)-1-benzofuran-3-yl]acrylamide] | – | –
0.58 ± 0.03 µM | C=C(Br)C(=O)Nc1c(C(=O)c2cc(OC)c(OC)c(OC)c2)sc2ccccc12 [Compound 5e, 2-Bromo-N-[2-(3,4,5-trimethoxybenzoyl)-1-benzothien-3-yl]acrylamide] | – | –
0.49 ± 0.03 µM | C=C(Br)C(=O)Nc1c(C(=O)c2cc(OC)c(OC)c(OC)c2)sc2c(C)cccc12 [Compound 5g, 2-Bromo-N-[7-methyl-2-(3,4,5-trimethoxybenzoyl)-1-benzothien-3-yl]acrylamide] | – | –
